We go through 95 molecules from ChEMBL document CHEMBL4513216, “Probing the Open Global Health Chemical Diversity Library for Multistage-Active Starting Points for Next-Generation Antimalarials” (ACS Infect Dis, 2020).

Molecules are shown by their SMILES.

A short description of the data set: Toxicity liver stage against HepG2, at 10uM. Type of data set: cell-based. Also on record: test concentration 10 uM, cell line HepG2-A16-CD81EGFP. Particulars: human, HepG2-A16-CD81EGFP cells; read-out: INHIBITION
A digest of the protocol: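 Uninfected HepG2-A16-CD81EGFP cells, 3 × 10^3 per well, 1536-well, plated on prespotted compound at 10 μM final, parasite-free screening media added to match infected plates; puromycin 10 μM positive, DMSO 0.5% negative; run in parallel with 48 h PbLuc assay at 37 °C, 5% CO2; viability by CellTiter-Glo luminescence, normalized to controls.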
`CC(C)(C)CC(=O)N1CC[C@@H](CC(=O)O)[C@@H](CCN2CCCCC2)C1`: the cytotoxicity at 10 µM is -1.11%.

With `O=C(NC[C@H]1C[C@@H]2CCN1C[C@@H]2CN1CCCCC1)Nc1ccccc1`, the cytotoxicity at 10 µM was 10%.

As to `CC(=O)c1cccc(NC(=O)c2cnc(N3CCN(C)CC3)nc2C)c1`, the cytotoxicity at 10 µM worked out at 4.28%.

Regarding `CC(C)Nc1oc(-c2ccc(S(=O)(=O)N(C)C)o2)nc1C#N`, the cytotoxicity at 10 µM is -11.6%.

Consider `O=c1[nH]c2c(-c3ccccn3)nsc2c(=O)n1CC1CC1`, for which the cytotoxicity at 10 µM is 36.2%.

Consider `CCc1ccc(CN2CCC3(CC2)C(=O)N(C)CCN3CC)cc1`, for which the cytotoxicity at 10 µM was -4.13%.

`Cc1noc(C)c1CN1CCCC2(CCN(C(=O)C3CC3)C2)C1` (stereo not given): the cytotoxicity at 10 µM was 2%.

Take `COCCN1CCC2(CC1)CN(Cc1cccc(C)n1)C(=O)CO2`: the cytotoxicity at 10 µM is -4.52%.

On to `COCCNC(=O)[C@@H]1C[C@H]2[C@H](CCN2c2cc(OC)ncn2)O1`, for which the cytotoxicity at 10 µM is 8.56%.

In the case of `Cc1cccc(C(=O)N2CC[C@H]3C[C@@H](C)O[C@@H]3C2)n1`, the cytotoxicity at 10 µM amounted to 5.37%.

For the molecule `Cc1nn(C(C)C)c2cnn(CC(=O)N3CCSCC3)c12`, the cytotoxicity at 10 µM is 5.86%.

Consider `Cn1nc(C(=O)N2CCSCC2)cc1NC(=O)c1ccccc1`, for which the cytotoxicity at 10 µM was -13.9%.

Take `Cc1nn(CCc2nnc(NCC(C)C)s2)c(C)c1Br`: the cytotoxicity at 10 µM amounted to 1.91%.

For the molecule `Cc1cc(-c2ccnn2C)nc(C2CCN(S(C)(=O)=O)CC2)n1`, the cytotoxicity at 10 µM was found to be 0.425%.

Regarding `Cn1ccnc1C1(O)CCCN(Cc2ccncc2)CC1` (stereo not given), the cytotoxicity at 10 µM turned out to be 1.52%.

As for `COCCNc1ccc(CC2CCCN(C3CCOCC3)C2)nn1` (stereo not given), the cytotoxicity at 10 µM is 6.38%.

In the case of `CO[C@@H]1CCC[C@@H](NC(=O)CCCn2cncn2)[C@H]1O`, the cytotoxicity at 10 µM was 7.87%.

As to `CCN1CCCC(O)(c2nc(C)c(CCOc3ccccc3F)s2)CC1` (stereo not given), the cytotoxicity at 10 µM is -32.1%.

On to `O=C(c1cc(C2CCCN(Cc3ccccn3)C2)no1)N1CCCC1` (stereo not given), for which the cytotoxicity at 10 µM was -18.9%.

In the case of `COCCOCC(=O)N1C[C@@H]2CC[C@H](Oc3ccccc3)[C@@H]2C1`, the cytotoxicity at 10 µM is -27.9%.

For `c1ccc(-c2nnc(C3CCCN(CC4CCCCC4)C3)o2)nc1` (stereo not given), the cytotoxicity at 10 µM is -28.5%.

As for `CN(C)C(=O)C1CN(Cc2nccs2)CCN(S(C)(=O)=O)C1` (stereo not given), the cytotoxicity at 10 µM was determined as 0.325%.

Regarding `CCC(CC)C(=O)NC1CCCc2nc(N3CCOCC3)ncc21` (stereo not given), the cytotoxicity at 10 µM came to 4.99%.

In the case of `O=C(Cc1ccc(F)cc1)N1CCCCC1c1ccn2ccnc2n1` (stereo not given), the cytotoxicity at 10 µM was -0.722%.

Regarding `Cc1cccc(N2Cc3c(NC4CCCC4)ncnc3N(C)CC2=O)c1`, the cytotoxicity at 10 µM was 10.3%.

Turning to `O=C(O)Cc1cn2cc(C(F)(F)F)ccc2n1`, the cytotoxicity at 10 µM came out at 11.4%.

In the case of `CCN(CC)S(=O)(=O)NCC1Cc2ccccc2O1` (stereo not given), the cytotoxicity at 10 µM stood at 0.477%.

Regarding `Cc1ccc(C(=O)NCCNCC2CNc3ccnn3C2)cc1` (stereo not given), the cytotoxicity at 10 µM worked out at 7.41%.

Take `CCS(=O)(=O)CCSc1cccc(C#N)c1`: the cytotoxicity at 10 µM was -3.24%.

`Cc1ccc(C(=O)NC2CCN(Cc3noc(C(C)C)n3)CC2)s1`: the cytotoxicity at 10 µM is -10.7%.

On to `CN1CCCN(C(=O)c2cnsn2)c2cc(F)ccc21`, for which the cytotoxicity at 10 µM was -4.03%.

As for `Cn1nnc2cc(C(=O)NS(=O)(=O)c3cccc(C#N)c3)ccc21`, the cytotoxicity at 10 µM is -6.29%.

Take `CCC(CO)NC(=O)Cc1ccc(NC(=O)CC2=CCCCC2)cc1` (stereo not given): the cytotoxicity at 10 µM is 0.571%.

For `CC(=O)N1CCC(Nc2ccc(Br)cc2C#N)C1` (stereo not given), the cytotoxicity at 10 µM stood at 2.5%.

In the case of `Cc1ccsc1CNC(=O)CC1CN(C(=O)OC(C)(C)C)C1`, the cytotoxicity at 10 µM was -4.66%.

For `O=C1OCCN1c1cccc(CNCc2cc(F)ccc2F)c1`, the cytotoxicity at 10 µM was 25.3%.

For `CC(O)(CNC(=O)c1cccnc1-n1cccn1)c1ccco1` (stereo not given), the cytotoxicity at 10 µM was 3.09%.

`CC(=O)NC(CC(=O)Nc1nc(C)c(C)s1)c1ccccc1` (stereo not given): the cytotoxicity at 10 µM was 3.78%.

As for `Cc1cc(C)cc(OCC(=O)N2CCCN(CC(N)=O)CC2)c1`, the cytotoxicity at 10 µM is 0.821%.

On to `COCCOCC(=O)Nc1nc2c(OC)cc(F)cc2s1`, for which the cytotoxicity at 10 µM was -1.29%.

For the molecule `Cc1cc(C(C)NC(=O)c2c[nH]c(=O)c(Cl)c2)c(C)o1` (stereo not given), the cytotoxicity at 10 µM was 12.5%.

`CC(c1cc(F)ccc1F)N1CCN(C(=O)c2ccc(=O)[nH]c2)CC1` (stereo not given): the cytotoxicity at 10 µM stood at 5.94%.

As to `O=C1CCN(CCS(=O)(=O)c2ccc(Cl)cc2)CCN1`, the cytotoxicity at 10 µM was -8.48%.

As to `Cc1occc1C(=O)Nc1ccnc(OC2CCOC2)c1` (stereo not given), the cytotoxicity at 10 µM is -12.8%.

`Cn1ncc2c1C(COCC1CC1)CN(c1ncc(F)cn1)C2` (stereo not given): the cytotoxicity at 10 µM came to 12.1%.

Regarding `O=C([C@H]1CCCO1)N1CCC2(CC1)Cc1ccccc1CNC2=O`, the cytotoxicity at 10 µM is -101%.

Take `CC(C)Oc1ncnc2c1CCN(C(=O)c1cccn1C)CC2`: the cytotoxicity at 10 µM was determined as 6.95%.

With `CC(=O)c1cc(CC(=O)N2CCCC2c2nc(C(C)C)no2)cs1` (stereo not given), the cytotoxicity at 10 µM was found to be 3.07%.

For `CCN1CC2(CCN(C(=O)c3nc4cc(C)ccn4c3F)CC2)CC1=O`, the cytotoxicity at 10 µM came to 12.3%.

On to `Cc1ncc(CN(C)C2CCCN(CCc3ccccc3)C2)n1C` (stereo not given), for which the cytotoxicity at 10 µM is -4.17%.

In the case of `CN(CCCC1CCCO1)C(=O)c1cccc(C#N)c1` (stereo not given), the cytotoxicity at 10 µM is -7.52%.

`Cc1ccncc1C(=O)N1C[C@@H]2CN(c3ncccn3)C[C@]2(C(=O)O)C1`: the cytotoxicity at 10 µM worked out at 2.36%.

`CCC[C@H]1CN(CCOC)C[C@@H]1NC(=O)Cn1cc(C)cn1`: the cytotoxicity at 10 µM was found to be 4.83%.

`O=C(O)CCc1cc2n(n1)CCN(Cc1cnc(N3CCCC3)nc1)C2`: the cytotoxicity at 10 µM is -1.89%.

Turning to `COc1cc2c(cc1-c1nc3c(cnn3C(C)C)[nH]1)OCO2`, the cytotoxicity at 10 µM is -6.85%.

Take `CS(=O)(=O)N1CC[C@]2(O)CCN(CCCC(=O)c3ccccc3)C[C@@H]2C1`: the cytotoxicity at 10 µM is -8.86%.

`COCCc1noc(CNC(=O)C2CC(=O)N(C(C)(C)C)C2)n1` (stereo not given): the cytotoxicity at 10 µM stood at 3.77%.

Consider `Cc1ccc(OC2(C(=O)N(C)Cc3ccoc3)CCNCC2)cc1`, for which the cytotoxicity at 10 µM turned out to be 9.41%.

On to `O=C(c1ccnc(N2CCOC(C(F)(F)F)C2)c1)N1CCCC1` (stereo not given), for which the cytotoxicity at 10 µM is -3.5%.

Regarding `CN(C)Cc1ccc(C2CCCCN2C(=O)c2cccnn2)cc1` (stereo not given), the cytotoxicity at 10 µM is -3.29%.

As to `CCOc1ccccc1N1CCN(c2nnc(C)o2)CC1`, the cytotoxicity at 10 µM was -10.9%.

`CC(C)N1CCC(CC(=O)NC[C@H]2CCc3ccccc3O2)CC1`: the cytotoxicity at 10 µM was found to be 2.04%.

In the case of `CN(CC1CCCO1)c1nc(-c2cccnc2)nc2c1CCNCC2` (stereo not given), the cytotoxicity at 10 µM is -4.68%.

Consider `C/C=C(\C)CN1CCCn2nc(CNC(=O)C3CCC3)cc2C1`, for which the cytotoxicity at 10 µM was 4.92%.

In the case of `COc1ccc(-n2ncc(C(C)NCc3cnc(SC)nc3)c2C)cc1` (stereo not given), the cytotoxicity at 10 µM is 0.423%.

For the molecule `COc1ccc(F)c(F)c1CN1CCC2(CC1)[C@H](O)C[C@@H]2OCCN`, the cytotoxicity at 10 µM was -14.5%.

Take `O=C(Cc1cccnc1)N1CCC(OCc2ccccc2)CC1`: the cytotoxicity at 10 µM was -1.96%.

`CC(=O)N1CCCn2nc(CNS(=O)(=O)N3CCCCCC3)cc2C1`: the cytotoxicity at 10 µM worked out at 3.74%.

For `c1ccc(CN2CCN(c3ccc4nncn4n3)CC2)nc1`, the cytotoxicity at 10 µM was -1.1%.

Turning to `CN(Cc1cnn(C)c1)C(=O)CN1CCCC(Cn2cncn2)C1` (stereo not given), the cytotoxicity at 10 µM is -0.808%.

`CNc1nc(CNC(=O)Nc2cccc(-n3ccc(C)n3)c2)cs1`: the cytotoxicity at 10 µM is -15.7%.

Turning to `O=C(NCCNc1ccccn1)N1CCC(O)CC1`, the cytotoxicity at 10 µM was -8.66%.

`CCOCCCNC(=O)Nc1ccc(F)c(C(N)=O)c1`: the cytotoxicity at 10 µM is -16.9%.

`Cc1nccn1C1CCCN(C(=O)Cc2cn3ccccc3n2)C1` (stereo not given): the cytotoxicity at 10 µM is -20.9%.

With `CCC(CNC(=O)Nc1cnn(CC)c1)N1CCc2ccccc2C1` (stereo not given), the cytotoxicity at 10 µM stood at 4.72%.

In the case of `COc1c(C2CCCN2C(=O)c2ccc(C#N)cc2)c(C)nn1C` (stereo not given), the cytotoxicity at 10 µM was -1.72%.

Regarding `COc1ccc(C2=CCN(C(=O)C3CCCN(C(N)=O)C3)CC2)cc1` (stereo not given), the cytotoxicity at 10 µM was -10.1%.

In the case of `CNc1cc(N2CCCC2CNCc2cnc(C)cn2)ncn1` (stereo not given), the cytotoxicity at 10 µM is -4.51%.

Consider `Cc1noc2ncc(C(=O)N3CCCC3c3cnn(C)c3)cc12` (stereo not given), for which the cytotoxicity at 10 µM was -6.2%.

In the case of `Cn1ccnc1CN1CCCC1c1noc(C2CC2)n1` (stereo not given), the cytotoxicity at 10 µM was 0.265%.

As to `COCCNC(=O)NCCc1ccn(-c2ccccc2)n1`, the cytotoxicity at 10 µM was -0.0722%.

As to `Cc1cnn(CC2CCCN2C(=O)c2ccc3cc[nH]c3c2)c1` (stereo not given), the cytotoxicity at 10 µM amounted to 0.409%.

Take `O=C(c1ccnc(C2CCNCC2)c1)N1CCCC1`: the cytotoxicity at 10 µM was 3.69%.

As for `COc1cccc(C(=O)N2CCOCC2CN(C)C)c1OC` (stereo not given), the cytotoxicity at 10 µM was -4.03%.

On to `CN1CC(=O)N(c2ccccc2)CC12CCN(Cc1nccn1C)C2` (stereo not given), for which the cytotoxicity at 10 µM is -1.17%.

Regarding `O=C(COCC1CC[C@H]2[C@H](CCN2c2ncccn2)O1)N1CCCC1` (stereo not given in full), the cytotoxicity at 10 µM is 1.27%.

As to `CN(C)CCN1CCN(Cc2cccs2)Cc2cccnc21`, the cytotoxicity at 10 µM was -3.24%.

On to `O=C(c1ccncc1)N1CCN(Cc2cccnc2)c2ncccc2C1`, for which the cytotoxicity at 10 µM was -1.16%.

With `CCc1cnc(N2CC3(CCN(Cc4ccsc4)C3)C2)nc1`, the cytotoxicity at 10 µM was determined as 2.98%.

For `Cc1nn(C)c(C)c1S(=O)(=O)N1CC[C@@H]2O[C@@H](C)C[C@H]2C1`, the cytotoxicity at 10 µM turned out to be 7.15%.

As for `CN1C(=O)C[C@H]2[C@H]1CCN2Cc1cccc(C#N)c1`, the cytotoxicity at 10 µM was -75.6%.

In the case of `O=C(NCc1ccccc1F)C1=NOC2(CCNC2)C1` (stereo not given), the cytotoxicity at 10 µM was found to be 3.23%.

On to `Cc1ccc(CN2CC[C@H]3CO[C@H](CN4CCCC4)[C@H]3C2)o1`, for which the cytotoxicity at 10 µM was -115%.

As to `O=C(CC1[C@H]2CN(Cc3ccsc3)C[C@@H]12)N1CCCC1` (stereo not given in full), the cytotoxicity at 10 µM was -1.16%.

Take `COCC(=O)NCC1(COc2cnccn2)C[C@@H](O)[C@@H](O)C1` (stereo not given in full): the cytotoxicity at 10 µM was determined as 2.17%.
